B2AR ag – human beta-2 adrenergic receptor agonism by FAP. P07550. AID 504454. 340,000 compounds, 0.43% hits. Am2.2-beta2AR cells, FAP receptor internalization, flow cytometry. response, % (no concentration beside the values);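 active = response above a set limit, near 3 SD of response in nonfluorescent compounds, cut at about 42% in these data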
Target sequence (P07550 whole entry, looked up): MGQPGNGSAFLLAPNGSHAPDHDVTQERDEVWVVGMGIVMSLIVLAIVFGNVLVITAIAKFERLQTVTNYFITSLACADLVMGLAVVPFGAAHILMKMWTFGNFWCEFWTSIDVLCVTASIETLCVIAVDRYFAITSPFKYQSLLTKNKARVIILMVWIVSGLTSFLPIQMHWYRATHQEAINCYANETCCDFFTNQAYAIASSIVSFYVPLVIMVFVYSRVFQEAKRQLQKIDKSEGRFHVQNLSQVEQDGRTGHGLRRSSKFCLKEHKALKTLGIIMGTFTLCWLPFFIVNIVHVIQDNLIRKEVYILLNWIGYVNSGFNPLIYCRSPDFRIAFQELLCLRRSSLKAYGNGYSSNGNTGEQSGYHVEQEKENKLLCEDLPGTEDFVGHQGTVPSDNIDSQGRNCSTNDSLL
ATG4B inh – inhibitors of human ATG4B cysteine protease; Q9Y4P1; ATG4B cleavage of LC3-PLA2, NBD-HPC fluorescence, 1 h; inhibition, % at 8.33 µM; 340,000 compounds, 0.51% hits; in the data active = inhibition above about 40%
Target sequence (Q9Y4P1 whole entry, looked up): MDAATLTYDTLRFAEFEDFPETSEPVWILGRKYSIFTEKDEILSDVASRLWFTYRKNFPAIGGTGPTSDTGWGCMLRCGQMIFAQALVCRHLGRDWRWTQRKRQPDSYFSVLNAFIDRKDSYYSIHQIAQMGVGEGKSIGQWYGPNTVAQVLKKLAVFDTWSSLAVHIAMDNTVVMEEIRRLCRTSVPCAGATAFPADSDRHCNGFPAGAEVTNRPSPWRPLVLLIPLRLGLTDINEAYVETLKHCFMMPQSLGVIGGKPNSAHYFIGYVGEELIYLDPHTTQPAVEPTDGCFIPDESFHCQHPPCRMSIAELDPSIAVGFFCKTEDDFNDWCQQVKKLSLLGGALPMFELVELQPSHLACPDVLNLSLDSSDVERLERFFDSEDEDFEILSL
MEKK3 PB1 HTS – modulators (inhibitors or enhancers) of MEK5 binding to human MEKK3 PB1 domain. 290,000 compounds, 1.4% hits. binding response (% of control), % at 10 µM. bead-based flow cytometry, Alexa488-MEK5 binding to MEKK3; actives lie on both sides; 0 = blocked by unlabeled MEK5, 100 = vehicle. AID 1529. Q99759;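 active = binding response more than 3 SD above or below the average of its plate-row segment, actives on both sides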;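 note: Alexa488 bead fluorescence after subtracting the streptavidin-only scavenger bead signal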
Dynein transport – dynein cargo transport inhibition | 220,000 compounds, 0.47% hits | z-score, hits read low | 3617.4 mouse cells, GR-EGFP nuclear translocation imaging; test concentration mostly 20 µM; stimulated with dexamethasone, 1 µM; stronger effect = lower value;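 active = plate z-score of nuclear minus cytoplasmic receptor signal below a set negative limit, without overly bright fluorescence or cell loss, cut at about -3.5 in these data, passing the limit was not always enough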;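 note: z-score of nuclear minus cytoplasmic ring GR-EGFP intensity difference per well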
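Schedule: 48 h induction, then 1 h compound, then 30 min agonist, 37 °C. Buffer or medium: tetracycline-free induction medium containing charcoal-stripped FBS. Reagent: 1.0 µM final dexamethasone stimulus. Evaluation: nuclear versus cytoplasmic GR-EGFP signal, averaged per well. Signal: high-content fluorescence imaging after fixation.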
MEKK2 mut-MEK5 – signal of MEK5 binding to mutant human MEKK2 PB1 domain; bead flow cytometry, Alexa488-MEK5 binding to MEKK2 mutant; percent response, % at 10 µM; 290,000 compounds, 0.35% hits; in the data active = percent response above about 24%, passing the limit was not always enough
MEKK2 WT-MEK5 – raises or lowers MEK5 binding to wildtype human MEKK2 PB1 domain. Q9Y2U5. bead flow cytometry, Alexa488-MEK5 binding to MEKK2 WT; actives lie on both sides. binding response (% of control), % at 10 µM. 290,000 compounds, 1.1% hits. AID 1531; in the data active = binding response below about 67% or above about 130%
MEKK2wt confirm – raises or lowers MEK5 binding to wildtype human MEKK2, retest. 5,900 compounds, 2.4% hits. shares compounds with MEKK3 PB1 HTS. AID 1892. binding response (% of control), % at 10 µM. bead flow cytometry, Alexa488-MEK5 binding to MEKK2 WT; actives lie on both sides; in the data active = binding response below about 16% or above about 210%; inactive = in between
MEKK2mut-MEK5 – signal of MEK5 binding to mutant human MEKK2, retest. shares compounds with MEKK3 PB1 HTS. bead flow cytometry, Alexa488-MEK5 binding to MEKK2 mutant. percent response, % at 10 µM. 5,900 compounds, 2% hits; in the data active = percent response mostly above about 71%, no sharp cut-off; inactive = mostly below about 38%;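 note: higher means compound restores mutant binding toward wildtype level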
MEKK3-MEK5 inh – confirmation of inhibitors of MEK5 binding to human MEKK3; shares compounds with MEKK3 PB1 HTS; bead flow cytometry, Alexa488-MEK5 binding to MEKK3; stronger effect = lower value; binding response (% of control), % at 10 µM; 5,900 compounds, 1.8% hits;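 active = binding response below 72% of control, or above a set upper limit, though filed actives all read lower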
Large screens that a line does not name were inactive (follow-up assays come after a bar, where shown); [ ] = remark or other dose. Rows were chosen to be rich in hits. Some 2.9% of all compounds tested hit in one or more screens of this group.

CCn1cc(C(=O)O)c(=O)c2cc(F)c(N3CCNCC3)cc21	MEKK3 PB1 HTS 74[inhibitor] (no result: ATG4B inh) | MEKK2wt confirm inactive | MEKK2mut-MEK5 inactive | MEKK3-MEK5 inh inactive
CN(C)S(=O)(=O)n1cnc([C@@H]2[C@@H]3C(=O)OC[C@@H]3C[C@]23N=CN(Cc2ccccc2)C3=O)c1	none (no result: MEKK3 PB1 HTS, Dynein transport, MEKK2 mut-MEK5, MEKK2 WT-MEK5)
Cc1ccc(NS(=O)(=O)c2cccc(C(=O)N/N=C/c3ccc4c(c3)OCCO4)c2)c(C)c1	MEKK3 PB1 HTS 129 | MEKK2wt confirm inactive | MEKK2mut-MEK5 inactive | MEKK3-MEK5 inh inactive
CCN1CCN(C(c2ccc(C(F)(F)F)cc2)c2ccc3cccnc3c2O)CC1 (stereo unspecified)	MEKK2 mut-MEK5 40, MEKK2 WT-MEK5 164 (no result: Dynein transport) | MEKK2wt confirm inactive | MEKK2mut-MEK5 inactive | MEKK3-MEK5 inh inactive
CCCCNCC1C(Oc2ccc(Cl)cc2)C(=O)N1c1ccccc1C (stereo unspecified)	none
NCC12CC3CC(C1)CC(c1ccc(Cl)cc1)(C3)C2	MEKK2 WT-MEK5 155 | MEKK2wt confirm inactive | MEKK2mut-MEK5 inactive | MEKK3-MEK5 inh inactive
COc1ccc(CN(CCN(C)C)c2ccccn2)cc1	none
CC(=O)C1=C(C)NC(SCC(N)=O)=C(C#N)C1c1sccc1C (stereo unspecified)	MEKK3 PB1 HTS 76.0[inhibitor] | MEKK2wt confirm inactive | MEKK2mut-MEK5 inactive | MEKK3-MEK5 inh inactive
FC(F)(F)c1cc(-c2cccs2)nc2ncnn12	none
Cc1cc(NC(=O)c2sc(Nc3cccc(C(F)(F)F)c3)nc2N)no1	MEKK3 PB1 HTS 140.0 | MEKK2wt confirm inactive | MEKK2mut-MEK5 inactive | MEKK3-MEK5 inh inactive
CC(C(=O)NCCN1C(=O)S/C(=C\c2cccs2)C1=O)N1C(=O)c2ccccc2C1=O (stereo unspecified)	MEKK3 PB1 HTS 146 | MEKK2wt confirm inactive | MEKK2mut-MEK5 inactive | MEKK3-MEK5 inh inactive
CCOC(=O)CCSc1nc(C)c2cc(OC)ccc2n1	MEKK3 PB1 HTS 72[inhibitor] | MEKK2wt confirm inactive | MEKK2mut-MEK5 inactive | MEKK3-MEK5 inh inactive
O=C(O)c1ccc(CP(=O)(c2ccccc2)c2ccccc2)cc1	MEKK3 PB1 HTS 122.0 (no result: Dynein transport) | MEKK2wt confirm inactive | MEKK2mut-MEK5 inactive | MEKK3-MEK5 inh inactive
Cc1cc(NC(=O)c2cc(-c3ccccc3)on2)n(-c2ccccc2)n1	none
O=C(O)c1oc2ccccc2c1CSc1ccc(Cl)cc1	none (no result: Dynein transport)
O=C1C2CCCCN2C(=O)N1CCCCN1CCN(c2cccc(Cl)c2)CC1 (stereo unspecified)	none (no result: Dynein transport)
O=c1nc(/C=C/c2ccc(O)c(O)c2)oc2ccccc12	none
COc1ccc2cnnc(SCC(=O)Nc3ccc(C(=O)O)cc3)c2c1OC	MEKK3 PB1 HTS 143 | MEKK2wt confirm inactive | MEKK2mut-MEK5 inactive | MEKK3-MEK5 inh inactive
Cc1ccc2c(c1)c(C)c(C)n2CC(O)Cn1nc(C)cc1C (stereo unspecified)	MEKK2 WT-MEK5 39[inhibitor] | MEKK2wt confirm inactive | MEKK2mut-MEK5 inactive | MEKK3-MEK5 inh inactive
CCc1nc2ccccc2c(=O)n1/N=C/c1ccc(OC)cc1	none (no result: MEKK3 PB1 HTS, Dynein transport, MEKK2 mut-MEK5, MEKK2 WT-MEK5)
CCc1ccc(-c2cc(C(F)(F)F)n3nc(C(=O)Nc4cnn(Cc5ccccc5C)c4)cc3n2)s1	none
CCOC(=O)c1ccccc1OC(=O)CS(=O)c1ccccc1[N+](=O)[O-] (stereo unspecified)	none
Cc1ccc(N/C=C2\C(=O)N(c3ccc(F)cc3F)C(c3cccnc3)S2(=O)=O)cc1 (stereo unspecified)	MEKK3 PB1 HTS 131 | MEKK2wt confirm inactive | MEKK2mut-MEK5 inactive | MEKK3-MEK5 inh inactive
CN(C(=S)Nc1ccc(Oc2ccccc2)cc1)c1ccc(O)cc1	none
Cc1ccc(C(=O)N/C(=C\c2ccc(-c3cc(Cl)ccc3Cl)o2)C(=O)NCc2cccnc2)cc1	none
Cc1cc(=S)nc(-c2ccccn2)[nH]1	MEKK3 PB1 HTS 57.0[inhibitor], MEKK2 WT-MEK5 59.0[inhibitor] | MEKK2wt confirm inactive | MEKK2mut-MEK5 inactive | MEKK3-MEK5 inh inactive
CCc1nnc(SCC(=O)Nc2nc(C)c(C(=O)N(C)C)s2)n1CC	none (no result: Dynein transport)
Cc1ccc2c(c1)c(C)c(C)n2CC(O)Cn1nnc2ccccc21 (stereo unspecified)	none
O=C(CSc1nc2ccccc2s1)Nc1ccc2c(c1)OCO2	MEKK3 PB1 HTS 158 | MEKK2wt confirm inactive | MEKK2mut-MEK5 inactive | MEKK3-MEK5 inh inactive
Cc1ccccc1NC1=NC(=S)N(CC(N)=O)C12CCOC(C)(C)C2 (stereo unspecified)	MEKK3 PB1 HTS 47[inhibitor] | MEKK2wt confirm inactive | MEKK2mut-MEK5 inactive | MEKK3-MEK5 inh inactive
CS(=O)(=O)N1N=C(c2cccs2)CC1c1ccc(F)cc1 (stereo unspecified)	MEKK2 WT-MEK5 22.0[inhibitor] | MEKK2wt confirm inactive | MEKK2mut-MEK5 inactive | MEKK3-MEK5 inh inactive
O=c1c2cc(N3CCOCC3)ccc2[nH]c(=S)n1CCCN1CCCCCC1	MEKK2 WT-MEK5 148 | MEKK2wt confirm inactive | MEKK2mut-MEK5 inactive | MEKK3-MEK5 inh inactive
O=C(O)CCn1c(CO)nc2ccccc21	MEKK3 PB1 HTS 129 | MEKK2wt confirm inactive | MEKK2mut-MEK5 inactive | MEKK3-MEK5 inh inactive
CC(Nc1cccc(F)c1)C(=O)Nc1ccc(S(N)(=O)=O)cc1 (stereo unspecified)	none
Cn1cc(CN2CCN(c3ccccc3)CC2)c2ccccc21	MEKK3 PB1 HTS 73.0[inhibitor] | MEKK2wt confirm inactive | MEKK2mut-MEK5 inactive | MEKK3-MEK5 inh inactive
CC(C)NC(=O)c1ccc2c(c1)N(CC(=O)Nc1ccccc1F)C(=O)C(C)(C)O2	none (no result: Dynein transport)
COc1ccc(-c2noc(-c3ccccc3C(=O)Nc3cccnc3)n2)cc1	MEKK2 mut-MEK5 26.0 | MEKK2wt confirm inactive | MEKK2mut-MEK5 inactive | MEKK3-MEK5 inh inactive
O=C(NCCN1C(=O)S/C(=C\c2cccs2)C1=O)[C@H](Cc1ccccc1)N1C(=O)c2ccccc2C1=O	none (no result: B2AR ag, ATG4B inh)
CCOc1ccccc1C1CC(c2cccs2)=NN1S(C)(=O)=O (stereo unspecified)	MEKK3 PB1 HTS 2.0[inhibitor] | MEKK2wt confirm inactive | MEKK2mut-MEK5 inactive | MEKK3-MEK5 inh inactive
COc1ccc(C(CCN2CCN(c3ccccc3)CC2)c2c(O)cc(OC)cc2OC)cc1 (stereo unspecified)	MEKK2 WT-MEK5 135.0 | MEKK2wt confirm inactive | MEKK2mut-MEK5 inactive | MEKK3-MEK5 inh inactive
O=C(/C=C/c1ccccc1)Nc1cccc(C(=O)NCCCCc2ccccc2)c1	none (no result: MEKK3 PB1 HTS, Dynein transport, MEKK2 mut-MEK5, MEKK2 WT-MEK5)

Assay outcomes: PubChem, several laboratories
